As a reminder, the pKa is the pH at which an ionisable group is half protonated. As usually defined, the IC50 is the concentration that inhibits the measured activity by half.

The source made the active and inactive calls. The rule behind the calls is not given here. Where only a bound is given, the exact number is not on record here.

This note sets out measurements from ChEMBL document CHEMBL1921778, “Rational design and synthesis of aminopiperazinones as β-secretase (BACE) inhibitors” (Bioorg Med Chem Lett, 2011).

Data set [1] in a line: Drug uptake in mouse brain at 30 mg/kg, sc after 1 hr. The data set is classed as ADME, organism-based. Further details: dose 30 mg/kg, route subcutaneous. To be noted: read-out: Drug uptake. A digest of the protocol:
(§1)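 Mice dosed subcutaneously; brain and plasma drug levels measured at 1, 2 and 4 h post-dose, brain in ng/g, plasma in ng/ml.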

Data set [2] can be described thus: Drug uptake in mouse brain at 30 mg/kg, sc after 4 hrs. The data set is classed as ADME, organism-based. More on the design: dose 30 mg/kg, route subcutaneous. To be noted: read-out: Drug uptake. A digest of the protocol: as §1
Data set [3] is described as follows: Drug uptake in mouse brain at 30 mg/kg, sc after 2 hrs. Type of data set: ADME, organism-based. Further details: dose 30 mg/kg, route subcutaneous. To be noted: read-out: Drug uptake. A digest of the protocol:
as §1

Data set [4] is described as follows: Plasma concentration in mouse at 30 mg/kg, sc after 1 hr. The data set is classed as ADME, organism-based. More on the design: dose 30 mg/kg, route subcutaneous. A digest of the protocol: as §1
Data set [5] can be described thus: Plasma concentration in mouse at 30 mg/kg, sc after 2 hrs. The data set is classed as ADME, organism-based. Further details: dose 30 mg/kg, route subcutaneous. An outline of the steps:
as §1

A short description of data set [6]: Dissociation constant, pKa of the compound. The data set is classed as physicochemical.
Data set [7] is described as follows: Plasma concentration in mouse at 30 mg/kg, sc after 4 hrs. Further details: dose 30 mg/kg, route subcutaneous. The data set is classed as ADME, organism-based. A digest of the protocol: as §1
The target in data set [8] is T1, Beta-secretase 1 (Homo sapiens, UniProt P56817). Nature of the data set: Inhibition of human recombinant BACE1 using fluorescent Mca-Ser-Glu-Val-Asn-Leu-Asp-Ala-Glu-Phe-Lys(Dnp)-OH peptide as substrate after 1 hr by spectroflurorimeter analysis.
In data set [9] the target is T1, Beta-secretase 1. Nature of the data set: Inhibition of human BACE1-mediated amyloid beta 42 secretion in human SKNBE2 cells expressing human APP695 after 18 hrs by sandwich alphalisa assay. Type of data set: cell-based. Background: Bead proximity is the source of the signal in Alpha formats.
Data set [10] concerns the target T1, Beta-secretase 1. Nature of the data set: Inhibition of human BACE1-mediated amyloid beta TOT secretion in human SKNBE2 cells expressing human APP695 after 18 hrs by sandwich alphalisa assay. The data set is classed as cell-based. A digest of the protocol: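 SKNBE2 human neuroblastoma cells expressing wild-type hAPP695 exposed to diluted compound for 18 h; secreted AβTOT in medium quantified by sandwich AlphaLISA using biotinylated AbN/25 on streptavidin beads and 4G8 detection antibody.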

Data set [11] has as its system Mus musculus. Nature of the data set: Antialzheimer activity in CD1 mouse brain assessed as reduction of amyloid beta TOT production at 30 mg/kg, sc after 1 hr using fluorogenic peroxidase as substrate by ELISA. The data set is classed as functional. Further details: scale not given: the % may be the effect or the level left. To be noted: route subcutaneous. A digest of the protocol:
(§2)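 Male CD1 mice (22-28 g), fasted overnight, given single subcutaneous dose in 20% hydroxypropyl β-cyclodextrin; vehicle/untreated controls. Soluble AβTOT by sandwich ELISA (capture JRF/rAb/2, biotinylated 4G8), Aβ1-40 standards 10000–0.3 pg/ml, overnight 4 °C, QuantaBlu fluorogenic read-out.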

The nature of data set [12]: Plasma concentration in mouse at 60 mg/kg, sc after 1 hr. The data set is classed as ADME, organism-based. Further details: dose 60 mg/kg, route subcutaneous. An outline of the steps: as §1
In data set [13] the test system is Mus musculus. Nature of the data set: Antialzheimer activity in CD1 mouse brain assessed as reduction of amyloid beta TOT production at 60 mg/kg, sc after 2 hrs using fluorogenic peroxidase as substrate by ELISA. Type of data set: functional. Further details: scale not given: the % may be the effect or the level left. To be noted: route subcutaneous. An outline of the steps:
as §2
A general note: An ELISA detects its analyte on a solid surface through an enzyme-linked reagent.

A short description of data set [14]: Drug uptake in mouse brain at 60 mg/kg, sc after 1 hr. Type of data set: ADME, organism-based. Further details: dose 60 mg/kg, route subcutaneous. To be noted: read-out: Drug uptake. A digest of the protocol: as §1
Data set [15] in a line: Drug uptake in mouse brain at 60 mg/kg, sc after 2 hrs. Type of data set: ADME, organism-based. More on the design: dose 60 mg/kg, route subcutaneous. To be noted: read-out: Drug uptake. A digest of the protocol:
as §1

The nature of data set [16]: Plasma concentration in mouse at 60 mg/kg, sc after 4 hrs. The data set is classed as ADME, organism-based. Further details: dose 60 mg/kg, route subcutaneous. An outline of the steps:
as §1

Data set [17] can be described thus: Plasma concentration in mouse at 60 mg/kg, sc after 2 hrs. Type of data set: ADME, organism-based. Further details: dose 60 mg/kg, route subcutaneous. An outline of the steps: as §1
Data set [18] deals with Mus musculus. Nature of the data set: Antialzheimer activity in CD1 mouse brain assessed as reduction of amyloid beta TOT production at 60 mg/kg, sc after 1 hr using fluorogenic peroxidase as substrate by ELISA. The data set is classed as functional. Further details: scale not given: the % may be the effect or the level left. To be noted: route subcutaneous. A digest of the protocol: as §2

The nature of data set [19]: Drug uptake in mouse brain at 60 mg/kg, sc after 4 hrs. To be noted: read-out: Drug uptake. Further details: dose 60 mg/kg, route subcutaneous. The data set is classed as ADME, organism-based. A digest of the protocol: as §1
Data set [20] deals with Mus musculus. Nature of the data set: Antialzheimer activity in CD1 mouse brain assessed as reduction of amyloid beta TOT production at 60 mg/kg, sc after 4 hrs using fluorogenic peroxidase as substrate by ELISA. The data set is classed as functional. More on the design: scale not given: the % may be the effect or the level left. To be noted: route subcutaneous. A digest of the protocol: as §2

In data set [21] the test system is Mus musculus. Nature of the data set: Antialzheimer activity in CD1 mouse brain assessed as reduction of amyloid beta TOT production at 30 mg/kg, sc after 4 hrs using fluorogenic peroxidase as substrate by ELISA. Type of data set: functional, organism-based. Further details: dose 30 mg/kg. An outline of the steps: as §2
The subject of data set [22] is Mus musculus. Nature of the data set: Antialzheimer activity in CD1 mouse brain assessed as reduction of amyloid beta TOT production at 30 mg/kg, sc after 2 hrs using fluorogenic peroxidase as substrate by ELISA. More on the design: dose 30 mg/kg. The data set is classed as functional, organism-based. An outline of the steps: as §2

T1 sequence (P56817 whole entry): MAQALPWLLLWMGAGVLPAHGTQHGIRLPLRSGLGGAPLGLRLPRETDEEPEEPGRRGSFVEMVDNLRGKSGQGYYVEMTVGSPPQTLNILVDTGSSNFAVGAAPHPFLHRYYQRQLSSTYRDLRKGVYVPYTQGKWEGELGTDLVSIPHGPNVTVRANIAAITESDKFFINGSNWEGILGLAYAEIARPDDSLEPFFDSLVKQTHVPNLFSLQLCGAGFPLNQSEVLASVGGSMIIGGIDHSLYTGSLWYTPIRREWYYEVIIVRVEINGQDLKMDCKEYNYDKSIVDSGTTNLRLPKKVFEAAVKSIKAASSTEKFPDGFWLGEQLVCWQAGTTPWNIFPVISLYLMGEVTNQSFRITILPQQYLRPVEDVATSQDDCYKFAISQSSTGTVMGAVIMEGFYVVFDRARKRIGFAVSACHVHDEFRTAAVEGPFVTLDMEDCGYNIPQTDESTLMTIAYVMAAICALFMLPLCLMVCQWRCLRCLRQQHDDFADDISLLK

For the compound `CN1CC(N)=NC(C)(c2cccc(NC(=O)c3ccc(Cl)cn3)c2)C1=O` (racemic), the concentration at 1 h in data set [1] stood at 184 ng/g; in data set [4], 4630 ng/mL. Also, the concentration at 4 h in data set [2] came out at 90 ng/g; in data set [7], 439 ng/mL. Further, the values for the concentration at 2 h in [3] and in [5] were 123 ng/g and 1710 ng/mL, respectively. This compound showed a pKa in [6] of 7.8.
`CN1CC(N)=NC(C)(c2cccc(NC(=O)c3ccc(C#N)cn3)c2)C1=O` (stereo not given): in [6], the pKa was below 8. Besides, the figures for the IC50 in [8], in data set [9] and in data set [10] were 813 nM, 186 nM and 151 nM, respectively.
As for `CN1CC(C)(c2cccc(NC(=O)c3ccc(Cl)cn3)c2)N=C(N)C1=O` (racemic) [listing 1 of 2 here], the figures for the concentration at 1 h in [1] and in data set [4] were 614 ng/g and 993 ng/mL, respectively. Besides, the concentration at 4 h is 20.5 ng/g in data set [2] and 200 ng/mL in data set [7]. The concentration at 2 h in data set [3] is 157 ng/g; in [5], 461 ng/mL. In addition, in data set [11], the Activity was found to be 34%. The IC50 in data set [8] amounted to 550 nM; in data set [9], 115 nM; in data set [10] it was 107 nM.
Take `CN1CC(N)=N[C@](C)(c2cccc(NC(=O)c3ccc(Cl)cn3)c2)C1=O`: the pKa in [6] is below 8.
In turn, `CN1CC(C)(c2cccc(NC(=O)c3ccc(Cl)cn3)c2)N=C(N)C1=O` (single isomer, unassigned; enantiomer 1) yielded a pKa in [6] of 7.6. In addition, the IC50 in [8] was above 30000 nM; in data set [9], above 10000 nM; in data set [10], above 10000 nM.
For `CN1CC(C)(c2cc(NC(=O)c3ccc(Cl)cn3)ccc2F)N=C(N)C1=O` (single isomer, unassigned; enantiomer 2), the concentration at 1 h in data set [12] was 7140 ng/mL; in [14] it was 8080 ng/g. Besides, the Activity in data set [13] worked out at 67%; in data set [18], 48%; in data set [20], 73%. Besides, the figures for the concentration at 2 h in data set [15] and in data set [17] were 3340 ng/g and 2460 ng/mL, respectively. Further, the concentration at 4 h was 270 ng/mL in data set [16] and 347 ng/g in data set [19].
For the compound `CN1CC(C)(c2cccc(NC(=O)c3ccc(Cl)cn3)c2)N=C(N)C1=O` (racemic) [listing 2 of 2 here], the result in data set [21] and in [22] was inactive.
For `Cc1cnc(C(=O)Nc2cccc(C3(C)N=C(N)CN(C)C3=O)c2)cn1` (stereo not given), the pKa in [6] is below 8. Further, the IC50 is 7080 nM in data set [8], 1260 nM in data set [9] and 1150 nM in data set [10].
`CN1CC(C)(c2cc(NC(=O)c3ccc(Cl)cn3)ccc2F)N=C(N)C1=O` (single isomer, unassigned; enantiomer 1) displayed a pKa in data set [6] below 8.
On the same count and under the same terms, the same measure for `CN1CC(N)=N[C@@](C)(c2cccc(NC(=O)c3ccc(Cl)cn3)c2)C1=O`: below 8.
As for `CN1CC(C)(c2cccc(NC(=O)c3ccc(Cl)cn3)c2)N=C(N)C1=O` (single isomer, unassigned; enantiomer 2), the results for the IC50 in data set [8], in [9] and in data set [10] were 295 nM, 83 nM and 85 nM, respectively.
Compound `CN1CC(N)=NC(C)(c2cccc(NC(=O)c3ccc(C(F)(F)F)cn3)c2)C1=O` (stereo not given) had a pKa in data set [6] below 8. The 50% inhibitory concentration (IC50) is 1380 nM in data set [8], 68 nM in [9] and 79 nM in [10].
